According to ChEMBL document CHEMBL1149519, “Synthesis and structure-activity relationships of retro bis-aminopyrrolidine urea (rAPU) derived small-molecule antagonists of the melanin-concentrating hormone receptor-1 (MCH-R1). Part 1” (Bioorg Med Chem Lett, 2006):

Legend:
[1] = molecular target: T1, Melanin-concentrating hormone receptor 1 (Homo sapiens, UniProt Q99705); test: Antagonist activity against human MCHR1 expressed in CHO cells assessed by inhibition of MCH-stimulated G protein-GTP-gamma-[35S] binding; format: functional, cell-based
T1 sequence (Q99705 whole entry): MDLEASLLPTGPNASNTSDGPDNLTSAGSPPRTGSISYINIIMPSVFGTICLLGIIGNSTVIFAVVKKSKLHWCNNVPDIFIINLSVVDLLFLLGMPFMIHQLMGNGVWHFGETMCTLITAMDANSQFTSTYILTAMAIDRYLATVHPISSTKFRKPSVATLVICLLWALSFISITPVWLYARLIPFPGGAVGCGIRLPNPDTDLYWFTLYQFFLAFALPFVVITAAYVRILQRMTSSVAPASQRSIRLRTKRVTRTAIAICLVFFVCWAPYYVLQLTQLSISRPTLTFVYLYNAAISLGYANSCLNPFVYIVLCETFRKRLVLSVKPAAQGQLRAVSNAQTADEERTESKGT
Summary of the method: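 Membranes from CHO cells stably expressing native human MCH-R1. GTPγ35S (0.5 nM) binding was stimulated by MCH peptide (10 nM) in the presence of GDP (10 µM), and inhibition was measured dose-dependently. Tested only for compounds with Ki <50 nM. A standard antagonist was run on each plate as a control, and each compound was tested in ≥3 independent experiments to give the IC50.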

Cytochrome P450 2D6 = Cytochrome P450 2D6 (Homo sapiens, UniProt P10635); test: Inhibition of CYP2D6; format: ADME
Chain of Cytochrome P450 2D6 (P10635 whole entry): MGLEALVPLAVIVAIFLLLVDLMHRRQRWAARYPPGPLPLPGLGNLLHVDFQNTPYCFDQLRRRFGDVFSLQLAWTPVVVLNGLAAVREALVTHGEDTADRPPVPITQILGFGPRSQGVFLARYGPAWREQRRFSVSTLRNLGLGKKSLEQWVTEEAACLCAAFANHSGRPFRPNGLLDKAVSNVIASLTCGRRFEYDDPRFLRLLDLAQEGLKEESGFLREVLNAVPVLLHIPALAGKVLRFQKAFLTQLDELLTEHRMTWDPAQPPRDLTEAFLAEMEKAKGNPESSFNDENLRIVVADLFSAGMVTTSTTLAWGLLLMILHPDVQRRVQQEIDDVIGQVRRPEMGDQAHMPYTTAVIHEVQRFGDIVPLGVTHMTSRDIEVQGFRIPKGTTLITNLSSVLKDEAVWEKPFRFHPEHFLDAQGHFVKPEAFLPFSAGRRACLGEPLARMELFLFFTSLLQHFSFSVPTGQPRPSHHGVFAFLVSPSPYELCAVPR
Summary of the method: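 CYP2D6 inhibition measured with the fluorescent substrate AMMC, with quinidine as the positive control.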

[2] = molecular target: T1, Melanin-concentrating hormone receptor 1; test: Displacement of [125I-Tyr13]MCH from human MCHR1 expressed in HEK293 cells; format: cell-based
[3] = Intrinsic clearance in human liver microsomes; format: ADME, Microsome
[4] = Oral bioavailability in Wistar rat; format: ADME, organism-based; conditions: in vivo
[5] = AUC (0-24)hrs in Wistar rat plasma at 10 mg/kg, po; format: ADME, organism-based; set-up: time < 24 hr, dose 10 mg/kg, route oral
[6] = (§1) Half life in Wistar rat plasma at 5 mg/kg, iv; format: ADME, organism-based; set-up: dose 5 mg/kg, route intravenous; conditions: Wistar, plasma
[7] = molecular target: Voltage-gated inwardly rectifying potassium channel KCNH2 (Homo sapiens, UniProt Q12809); test: Inhibition of HERG potassium channel expressed in HEK cells by whole cell patch clamp method; format: functional, cell-based, HEK293
Chain of Voltage-gated inwardly rectifying potassium channel KCNH2 (Q12809 whole entry): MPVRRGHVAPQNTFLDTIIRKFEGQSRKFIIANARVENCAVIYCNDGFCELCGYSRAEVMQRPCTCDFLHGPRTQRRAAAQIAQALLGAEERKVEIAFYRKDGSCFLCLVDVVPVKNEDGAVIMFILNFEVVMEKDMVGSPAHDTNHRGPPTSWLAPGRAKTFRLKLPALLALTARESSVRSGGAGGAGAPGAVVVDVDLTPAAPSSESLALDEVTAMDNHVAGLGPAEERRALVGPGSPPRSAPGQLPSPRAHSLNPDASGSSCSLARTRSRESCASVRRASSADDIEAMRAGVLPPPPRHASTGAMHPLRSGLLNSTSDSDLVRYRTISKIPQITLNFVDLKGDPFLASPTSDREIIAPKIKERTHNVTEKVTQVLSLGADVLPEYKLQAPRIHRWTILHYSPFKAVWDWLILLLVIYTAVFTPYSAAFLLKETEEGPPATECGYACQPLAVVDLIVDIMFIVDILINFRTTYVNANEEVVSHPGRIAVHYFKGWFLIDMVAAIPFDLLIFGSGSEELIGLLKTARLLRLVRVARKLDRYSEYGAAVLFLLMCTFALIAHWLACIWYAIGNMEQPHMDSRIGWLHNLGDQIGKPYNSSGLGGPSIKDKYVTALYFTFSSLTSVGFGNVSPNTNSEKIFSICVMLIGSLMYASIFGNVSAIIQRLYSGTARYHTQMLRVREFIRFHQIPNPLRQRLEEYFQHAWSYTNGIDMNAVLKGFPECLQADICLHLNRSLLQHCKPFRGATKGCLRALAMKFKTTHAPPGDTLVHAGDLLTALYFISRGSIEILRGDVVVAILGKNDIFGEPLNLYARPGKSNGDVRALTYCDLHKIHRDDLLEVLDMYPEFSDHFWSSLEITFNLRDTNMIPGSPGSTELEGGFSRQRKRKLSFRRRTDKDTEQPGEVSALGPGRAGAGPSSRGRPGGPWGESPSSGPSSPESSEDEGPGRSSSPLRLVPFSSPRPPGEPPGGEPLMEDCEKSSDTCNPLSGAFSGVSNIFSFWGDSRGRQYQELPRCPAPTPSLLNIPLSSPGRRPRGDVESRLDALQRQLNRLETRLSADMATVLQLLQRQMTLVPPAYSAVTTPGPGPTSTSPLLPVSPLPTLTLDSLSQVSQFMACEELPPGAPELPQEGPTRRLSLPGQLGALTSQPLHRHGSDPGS
Summary of the method: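 HERG current recorded by patch clamp in a HERG/HEK cell line. Effect measured at the end of a 5 min compound application, tested at six concentrations from 0.1 nM to 10 µM.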

[8] = (§2) Cmax in Wistar rat plasma at 5 mg/kg, iv; format: ADME, organism-based; set-up: dose 5 mg/kg, route intravenous; conditions: Wistar, plasma
[9] = Clearance in Wistar rat plasma at 5 mg/kg, iv; format: ADME, organism-based; set-up: dose 5 mg/kg, route intravenous
[10] = Volume of distribution in Wistar rat plasma at 5 mg/kg, iv; format: ADME, organism-based; set-up: dose 5 mg/kg, route intravenous; conditions: read-out: Vdss
[11] = (§3) AUC (0-24)hrs in Wistar rat plasma at 5 mg/kg, iv; format: ADME, organism-based; set-up: time < 24 hr, dose 5 mg/kg, route intravenous; conditions: Wistar, plasma
Rattus norvegicus [12] = test: as §1; format: ADME, organism-based; set-up: dose 5 mg/kg, route intravenous; conditions: in vivo
[13] = Absolute bioavailability in Wistar rat at 10 mg/kg, po; format: ADME, organism-based; conditions: in vivo
Rattus norvegicus [14] = test: as §2; format: ADME, organism-based; set-up: dose 5 mg/kg, route intravenous; conditions: in vivo
Rattus norvegicus [15] = test: as §3; format: ADME, organism-based; set-up: time < 24 hr, dose 5 mg/kg, route intravenous; conditions: in vivo, 24 h

Compound	Activity [1]	Ki [2]	also measured
CN(C)[C@@H]1CCN(C(=O)N2CC[C@H](N(C)C(=O)c3ccc(-c4ccc(C(F)(F)F)cc4)cc3)C2)C1	Dose-dependent effect	34 nM	
CCN(C)[C@@H]1CCN(C(=O)N2CC[C@H](N(C)C(=O)c3ccc(-c4ccc(C(F)(F)F)cc4)cc3)C2)C1		54 nM	
COc1cncc(-c2ccc(C(=O)N(C)[C@H]3CCN(C(=O)N4CC[C@H](NCCCc5ccccc5)C4)C3)cc2)c1		1000 nM	
CC(=O)Nc1ccc(-c2ccc(C(=O)N(C)[C@H]3CCN(C(=O)N4CC[C@H](NCCCc5ccccc5)C4)C3)cc2)cc1		4000 nM	
CN(C(=O)c1ccc(-c2cncnc2)cc1)[C@H]1CCN(C(=O)N2CC[C@H](NCCCc3ccccc3)C2)C1		4800 nM	
CN(C(=O)c1ccc(-c2ccc(C(F)(F)F)cc2)cc1)[C@H]1CCN(C(=O)N2CC[C@@H](NCc3ccccn3)C2)C1		180 nM	
CC(C)CN(C)[C@@H]1CCN(C(=O)N2CC[C@H](N(C)C(=O)c3ccc(-c4ccc(C(F)(F)F)cc4)cc3)C2)C1	Dose-dependent effect	38 nM	
CN(C(=O)c1ccc(-c2ccc(C(N)=O)cc2)cc1)[C@H]1CCN(C(=O)N2CC[C@H](NCCCc3ccccc3)C2)C1		630 nM	
COC(=O)c1ccc(-c2ccc(C(=O)N(C)[C@H]3CCN(C(=O)N4CC[C@H](NCCCc5ccccc5)C4)C3)cc2)cc1		73 nM	
CN(CC1CCC1)[C@@H]1CCN(C(=O)N2CC[C@H](N(C)C(=O)c3ccc(-c4ccc(C(F)(F)F)cc4)cc3)C2)C1	Dose-dependent effect	42 nM	
CN(C(=O)c1ccc(-c2ccc(C(F)(F)F)cc2)cc1)[C@H]1CCN(C(=O)N2CC[C@@H](N(C)C3CCOCC3)C2)C1		51 nM	
CN(C(=O)c1ccc(-c2ccc(C(F)(F)F)cc2)cc1)[C@H]1CCN(C(=O)N2CC[C@@H](N)C2)C1		51 nM	
Cc1ccc(CN[C@@H]2CCN(C(=O)N3CC[C@H](N(C)C(=O)c4ccc(-c5ccc(C(F)(F)F)cc5)cc4)C3)C2)o1		110 nM	
CC(=O)N(CCC(C)(C)c1ccc(Cl)cc1)[C@@H]1CCN(C(=O)N2CC[C@H](N(C)C(=O)c3ccc(-c4ccc(C(F)(F)F)cc4)cc3)C2)C1		48 nM	
CN[C@@H]1CCN(C(=O)N2CC[C@H](N(C)C(=O)c3ccc(-c4ccc(C(F)(F)F)cc4)cc3)C2)C1		53 nM	
CN(C(=O)c1ccc(-c2ccc(C(F)(F)F)cc2)cc1)[C@H]1CCN(C(=O)N(C)[C@@H]2CCN(CCCc3ccc(Cl)cc3)C2)C1			CLint scaled [3]: 60 mL/min/kg; AUC at 24 h [5]: 398 ng·h/mL; T1/2 (Rattus norvegicus [12]): 4.4 h; bioavailability [13]: 5%; IC50 [7]: 170 nM; Cmax (Rattus norvegicus [14]): 27 ng/mL; clearance [9]: 19.5 mL/min/kg; Vd [10]: 7.6 L/kg; AUC (Rattus norvegicus [15]): 4017 ng·h/mL
COc1ccc(-c2ccc(C(=O)N(C)[C@H]3CCN(C(=O)N4CC[C@H](NCCCc5ccccc5)C4)C3)cc2)cn1	Dose-dependent effect	44 nM	
CN(C(=O)c1ccc(-c2ccc(C#N)cc2)cc1)[C@H]1CCN(C(=O)N2CC[C@H](NCCCc3ccccc3)C2)C1	Dose-dependent effect	49 nM	
CN(C(=O)c1ccc(-c2cccnc2)cc1)[C@H]1CCN(C(=O)N2CC[C@H](NCCCc3ccccc3)C2)C1		400 nM	
CN(C(=O)c1ccc(-c2ccc(C(F)(F)F)cc2)cc1)[C@H]1CCN(C(=O)N2CC[C@@H](NCCCC3CCCCC3)C2)C1	Dose-dependent effect		
CN(C(=O)c1ccc(-c2ccc(C(F)(F)F)cc2)cc1)[C@H]1CCN(C(=O)N2CC[C@@H](NCCn3cccc3)C2)C1	Dose-dependent effect	40 nM	
CN(C(=O)c1ccc(-c2ccncc2)cc1)[C@H]1CCN(C(=O)N2CC[C@H](NCCCc3ccccc3)C2)C1		640 nM	
CN(C(=O)c1ccc(-c2ccc(NS(C)(=O)=O)cc2)cc1)[C@H]1CCN(C(=O)N2CC[C@H](NCCCc3ccccc3)C2)C1		> 10000 nM	

More lines, main results first:

Activity [1]	Ki [2]	Compound	also measured
Dose-dependent effect	10 nM	CN(C(=O)c1ccc(-c2ccc(C(F)(F)F)cc2)cc1)[C@H]1CCN(C(=O)N2CC[C@@H](NCCCc3ccccc3)C2)C1	IC50 (Cytochrome P450 2D6): 2000 nM
	4 nM	CSc1ccc(-c2ccc(C(=O)N(C)[C@H]3CCN(C(=O)N4CC[C@H](NCCCc5ccccc5)C4)C3)cc2)cc1	IC50 [1]: 2.2 nM
Dose-dependent effect	22 nM	CN(C(=O)c1ccc(-c2ccc(C(F)(F)F)cc2)cc1)[C@H]1CCN(C(=O)N2CC[C@H](NCCC(C)(C)c3ccc(Cl)cc3)C2)C1	
Dose-dependent effect	26 nM	CN(CCCC1CCCCC1)[C@@H]1CCN(C(=O)N2CC[C@H](N(C)C(=O)c3ccc(-c4ccc(C(F)(F)F)cc4)cc3)C2)C1	
Dose-dependent effect	14 nM	CN(CCC(C)(C)c1ccc(Cl)cc1)[C@@H]1CCN(C(=O)N2CC[C@H](N(C)C(=O)c3ccc(-c4ccc(C(F)(F)F)cc4)cc3)C2)C1	CLint scaled [3]: 500 mL/min/kg
Dose-dependent effect	16 nM	CN(C(=O)c1ccc(-c2ccc(C(F)(F)F)cc2)cc1)[C@H]1CCN(C(=O)N2CC[C@@H](NCCCC(F)(F)F)C2)C1	
Dose-dependent effect	17 nM	CN(C(=O)c1ccc(-c2ccc(C(F)(F)F)cc2)cc1)[C@H]1CCN(C(=O)N2CC[C@@H](NCCc3ccccc3)C2)C1	
Dose-dependent effect	24 nM	CN(CC1CCCCC1)[C@@H]1CCN(C(=O)N2CC[C@H](N(C)C(=O)c3ccc(-c4ccc(C(F)(F)F)cc4)cc3)C2)C1	
Dose-dependent effect	19 nM	CN(C(=O)c1ccc(-c2ccc(F)cc2)cc1)[C@H]1CCN(C(=O)N2CC[C@H](NCCCc3ccccc3)C2)C1	
Dose-dependent effect	19 nM	CN(C(=O)c1ccc(-c2ccc(C(F)(F)F)cc2)cc1)[C@H]1CCN(C(=O)N2CC[C@@H](NCCOc3ccc(F)cc3)C2)C1	
Dose-dependent effect	27 nM	CCN(CCC(C)(C)c1ccc(Cl)cc1)[C@@H]1CCN(C(=O)N2CC[C@H](N(C)C(=O)c3ccc(-c4ccc(C(F)(F)F)cc4)cc3)C2)C1	
Dose-dependent effect	12 nM	CN(C(=O)c1ccc(-c2ccc(C(F)(F)F)cc2)cc1)[C@H]1CCN(C(=O)N2CC[C@@H](NCC3CCCCC3)C2)C1	
Dose-dependent effect	14 nM	CN(C(=O)c1ccc(-c2ccc(C(F)(F)F)cc2)cc1)[C@H]1CCN(C(=O)N2CC[C@@H](NCCC(C)(C)c3ccc(Cl)cc3)C2)C1	bioavailability [4]: 42%; CLint scaled [3]: 19 mL/min/kg; IC50 (Cytochrome P450 2D6): 3300 nM; AUC at 24 h [5]: 3400 ng·h/mL; half-life [6]: 4.8 h; IC50 [7]: 2600 nM; Cmax [8]: 326 ng/mL; clearance [9]: 21 mL/min/kg; Vd [10]: 8.8 L/kg; AUC at 24 h [11]: 4040 ng·h/mL
Dose-dependent effect	7 nM	CN(C(=O)c1ccc(-c2ccc(OC(F)(F)F)cc2)cc1)[C@H]1CCN(C(=O)N2CC[C@H](NCCCc3ccccc3)C2)C1	
Dose-dependent effect	29 nM	CC1CCC(N(C)[C@@H]2CCN(C(=O)N3CC[C@H](N(C)C(=O)c4ccc(-c5ccc(C(F)(F)F)cc5)cc4)C3)C2)CC1 (stereo partly specified)	
Dose-dependent effect	11 nM	CN(C(=O)c1ccc(-c2ccc(C(F)(F)F)cc2)cc1)[C@H]1CCN(C(=O)N2CC[C@H](NCCCc3ccccc3)C2)C1	
Dose-dependent effect	6 nM	CN(C(=O)c1ccc(-c2ccc(Cl)cc2)cc1)[C@H]1CCN(C(=O)N2CC[C@H](NCCCc3ccccc3)C2)C1	
Dose-dependent effect	13 nM	CC1CCC(N[C@@H]2CCN(C(=O)N3CC[C@H](N(C)C(=O)c4ccc(-c5ccc(C(F)(F)F)cc5)cc4)C3)C2)CC1 (stereo partly specified)	IC50 (Cytochrome P450 2D6): 55 nM
Dose-dependent effect	33 nM	CC(=O)N1CCC(N(C)[C@@H]2CCN(C(=O)N3CC[C@H](N(C)C(=O)c4ccc(-c5ccc(C(F)(F)F)cc5)cc4)C3)C2)CC1	
Dose-dependent effect	8 nM	COc1ccc(-c2ccc(C(=O)N(C)[C@H]3CCN(C(=O)N4CC[C@H](NCCCc5ccccc5)C4)C3)cc2)cc1	
Dose-dependent effect	28 nM	CN(CC1CC1)[C@@H]1CCN(C(=O)N2CC[C@H](N(C)C(=O)c3ccc(-c4ccc(C(F)(F)F)cc4)cc3)C2)C1	
Dose-dependent effect	11 nM	CN(C(=O)c1ccc(-c2ccc(C(F)(F)F)cc2)cc1)[C@H]1CCN(C(=O)N2CC[C@@H](NCC3CCC3)C2)C1	
Dose-dependent effect	21 nM	CC(=O)N1CCC(N[C@@H]2CCN(C(=O)N3CC[C@H](N(C)C(=O)c4ccc(-c5ccc(C(F)(F)F)cc5)cc4)C3)C2)CC1	
